# pKi: −log10 of the molar value.
# Legend:
# [1] = target: T1, Calpain-1 catalytic subunit (Homo sapiens, UniProt P07384); experiment: Inhibition of the cysteine protease human Calpain 1
# T1 sequence (P07384 whole entry): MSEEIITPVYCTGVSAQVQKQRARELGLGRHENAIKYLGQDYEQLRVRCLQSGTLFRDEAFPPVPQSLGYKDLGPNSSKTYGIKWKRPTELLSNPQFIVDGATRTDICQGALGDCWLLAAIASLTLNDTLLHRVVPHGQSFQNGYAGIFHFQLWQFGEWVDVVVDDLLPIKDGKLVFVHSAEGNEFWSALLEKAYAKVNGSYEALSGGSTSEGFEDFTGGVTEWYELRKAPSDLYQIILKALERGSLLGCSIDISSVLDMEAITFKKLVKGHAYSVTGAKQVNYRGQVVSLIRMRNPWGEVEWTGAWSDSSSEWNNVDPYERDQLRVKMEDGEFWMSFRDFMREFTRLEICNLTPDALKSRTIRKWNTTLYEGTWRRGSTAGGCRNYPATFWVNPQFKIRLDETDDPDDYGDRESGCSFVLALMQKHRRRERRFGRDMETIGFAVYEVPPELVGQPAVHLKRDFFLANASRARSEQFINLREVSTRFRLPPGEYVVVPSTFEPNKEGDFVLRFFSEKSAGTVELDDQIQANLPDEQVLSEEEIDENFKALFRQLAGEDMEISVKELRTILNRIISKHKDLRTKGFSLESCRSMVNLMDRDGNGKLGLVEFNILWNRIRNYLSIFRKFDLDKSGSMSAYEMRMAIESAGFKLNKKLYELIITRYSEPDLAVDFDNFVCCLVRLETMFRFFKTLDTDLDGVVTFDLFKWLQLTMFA
# How it was run: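 Calpain assay in 25 mM Tris, pH 8.0, with 10 mM CaCl₂ and 5% DMSO. […] hydrolysis was read as initial velocity (t = 30-60 s) after a 30 s delay, at room temperature. Five or more inhibitor concentrations (not above 2 × K_obs) were used at two fixed substrate levels. Ki came from Dixon plots (1/v vs I) averaged over triplicates.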
# Cathepsin B [2] = target: Cathepsin B (Bos taurus, UniProt P07688); experiment: Inhibition of bovine cathepsin B
# How it was run: (§1)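 Bovine or human cathepsin B, assayed in 20 mM sodium acetate, pH 5.2, with 0.5 mM dithiothreitol and 2% DMSO. The two enzyme sources were used interchangeably. Ki was taken from Dixon plots, with triplicate assays plotted as 1/v versus inhibitor concentration.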
# Cathepsin B [3] = target: T2, Cathepsin B (Homo sapiens, UniProt P07858); experiment: Inhibition of human cathepsin B; how it was run: as §1
# Cathepsin B [4] = target: T2, Cathepsin B; experiment: Compound was evaluated for the inhibition of Cathepsin B; Gives nonlinear dixon plots; how it was run: as §1
# Cathepsin B [5] = target: T2, Cathepsin B; experiment: Compound was evaluated for the inhibition of Cathepsin B; how it was run: as §1
# 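For IC in this document: measured as membrane permeability of platelets.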
pKi [1],pKi (Cathepsin B [2]),pKi (Cathepsin B [3]),Ki (Cathepsin B [4]),pKi (Cathepsin B [5]),Structure (SMILES),IC (Rattus norvegicus) [µM]
6.12,6.77,–,–,–,CCC(NC(=O)C(CC(C)C)NC(=O)C(c1ccccc1)c1ccccc1)C(=O)C(=O)NCC(O)c1ccccc1 (centres undefined),180
6.19,–,5.52,–,–,CCC(NC(=O)C(CC(C)C)NC(=O)OCc1ccccc1)C(=O)C(=O)NCc1ccccn1 (centres undefined),110
5.64,–,5.74,–,–,CCC(NC(=O)C(CC(C)C)NC(=O)OCc1ccccc1)C(=O)C(=O)NCc1cc(OC)cc(OC)c1 (centres undefined),30
6.92,–,4.89,–,–,CC(C)CC(NC(=O)OCc1ccccc1)C(=O)NC(Cc1ccccc1)C(=O)C(=O)NCCCN1CCOCC1 (centres undefined),54
5.89,–,5.68,–,–,CC(C)CC(NC(=O)OCc1ccccc1)C(=O)NC(Cc1ccccc1)C(=O)C(=O)NCC(O)c1ccccc1 (centres undefined),44
6.85,–,5.16,–,–,CCC(NC(=O)C(CC(C)C)NC(=O)OCc1ccccc1)C(=O)C(=O)NCCCN1CCOCC1 (centres undefined),45
–,–,5.70,–,–,CCC(NC(=O)C(CC(C)C)NC(=O)OCc1ccccc1)C(=O)C(=O)NCCOCCO (centres undefined),58
6.52,7.51,–,–,–,CCC(NC(=O)C(CC(C)C)NC(=O)OCc1ccccc1)C(=O)C(=O)NCCc1c[nH]c2ccccc12 (centres undefined),180
6.38,–,6.05,–,–,CCC(NC(=O)C(CC(C)C)NC(=O)OCc1ccccc1)C(=O)C(=O)NCC1(C)CC(O)CC(C)(C)C1 (centres undefined),103
6.48,–,5.35,–,–,CCC(NC(=O)C(CC(C)C)NC(=O)OCc1ccccc1)C(=O)C(=O)NCC1CCCO1 (centres undefined),22
–,–,5.70,–,–,CCC(NC(=O)C(CC(C)C)NC(=O)OCc1ccccc1)C(=O)C(=O)NCc1ccccc1 (centres undefined),30
6.00,–,5.60,–,–,CCC(NC(=O)C(CC(C)C)NC(=O)OCc1ccccc1)C(=O)C(=O)NCCN1CCOCC1 (centres undefined),23
6.42,–,–,Non linear Dixon plots,–,CCC(NC(=O)C(CC(C)C)NC(=O)OCc1ccccc1)C(=O)C(=O)NCCc1ccc(O)cc1 (centres undefined),23
–,–,–,–,5.03,CC(C)CC(NC(=O)OCc1ccccc1)C(=O)NC(Cc1ccccc1)C(=O)C(=O)NCCc1ccccc1 (centres undefined),100
–,–,5.62,–,–,CCNC(=O)C(=O)C(CC)NC(=O)C(CC(C)C)NC(=O)OCc1ccccc1 (centres undefined),100
5.96,–,6.43,–,–,CCC(NC(=O)C(CC(C)C)NC(=O)OCc1ccccc1)C(=O)C(=O)NCC(O)c1ccccc1 (centres undefined),69
5.96,–,5.66,–,–,CC(C)CC(NC(=O)C(c1ccccc1)c1ccccc1)C(=O)NC(Cc1ccccc1)C(=O)C(=O)NCc1ccccn1 (centres undefined),> 300
–,–,5.89,–,–,CCC(NC(=O)C(CC(C)C)NC(=O)OCc1ccccc1)C(=O)C(=O)NCCc1ccccc1 (centres undefined),50
5.96,–,5.19,–,–,CCC(NC(=O)C(CC(C)C)NC(=O)OCc1ccccc1)C(=O)C(=O)NCc1ccncc1 (centres undefined),54
–,–,–,–,5.34,CC(C)CC(NC(=O)OCc1ccccc1)C(=O)NC(Cc1ccccc1)C(=O)C(=O)NCc1ccccc1 (centres undefined),> 300
–,–,5.22,–,–,CCNC(=O)C(=O)C(Cc1ccccc1)NC(=O)C(CC(C)C)NC(=O)OCc1ccccc1 (centres undefined),22
6.10,–,5.35,–,–,CCC(NC(=O)C(CC(C)C)NC(=O)OCc1ccccc1)C(=O)C(=O)NCCO (centres undefined),78
–,–,6.70,–,–,CCC(NC(=O)C(CC(C)C)NC(=O)OCc1ccccc1)C(=O)C(=O)NCCCc1ccccc1 (centres undefined),100
–,–,6.55,–,–,CCC(NC(=O)C(CC(C)C)NC(=O)OCc1ccccc1)C(=O)C(=O)NCCCCCO (centres undefined),54
6.60,–,5.38,–,–,CCCC(NC(=O)C(CC(C)C)NC(=O)OCc1ccccc1)C(=O)C(=O)NCCCN1CCOCC1 (centres undefined),18
6.46,–,5.52,–,–,CCCNC(=O)C(=O)C(Cc1ccccc1)NC(=O)C(CC(C)C)NC(=O)OCc1ccccc1 (centres undefined),31
6.10,–,5.22,–,–,CCC(NC(=O)C(CC(C)C)NC(=O)OCc1ccccc1)C(=O)C(=O)NCc1ccco1 (centres undefined),58
–,–,5.92,–,–,CCC(NC(=O)C(CC(C)C)NC(=O)OCc1ccccc1)C(=O)C(=O)NCc1cccnc1 (centres undefined),> 300

# From ChEMBL document CHEMBL1129436, “Novel peptidyl alpha-keto amide inhibitors of calpains and other cysteine proteases” (J Med Chem, 1996)
